High-throughput results as filed in PubChem.
HUVEC inhibit: inhibitors of HUVEC proliferation, primary screen, cell-based, 384-well; CellTiter-Glo luminescence, 72 h; hits give low values; viability, % at 10 µM (by protocol); actives 1.1% (n = 86,000); AID 648, 2007;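 active = viability at or below 30%; inactive = viability above 30%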;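 note: 100% = median luminescence of DMSO-only cell control wells on each plate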
Fibroblast inh: antiproliferative effect on LL 47 fibroblasts – human, LL 47 cells, CellTiter-Glo luminescence, primary screen | LL 47 human lung fibroblast viability, ATP luminescence; hits give low values | actives 1.1% (n = 85,000) | viability, % at 10 µM | AID 719, 2007;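 active = viability at or below 50% in the single dose screen; inactive = viability above 50%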;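 note: compound exposure lasted 72 h before the ATP readout; 100% = median luminescence of untreated cell-only wells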
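Benchmarks: Cell-only wells, no compound | Test system: LL 47 human lung fibroblasts, passage 12 or lower | Input: 1,150 cells/well | Measured by: CellTiter-Glo luminescence measuring cellular ATP | Medium: IMEM, 15% FBS supplement | Schedule: Overnight attachment after seeding, then 72 h compound exposure at 37 °C | Doses: Compound addition at 0.1% DMSO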
H69AR growth 86K: proliferation blockers of H69AR lung cancer cells, primary screen, cell-based, human, 86K library; H69AR lung tumor viability, ATP luminescence, 72 h; hits give low values; viability, % at 10 µM; actives 6% (n = 85,000);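 active = viability at or below 40%; inactive = viability above 40%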;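 note: multidrug resistant small cell line overexpressing MRP-1 efflux transporter; 100% = mean luminescence of untreated control wells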
Jurkat viability: cytotoxicity toward Jurkat T cells, primary screen, cytotoxicity control, cell-based, Jurkat E6.1, 60K MLSMR library; Jurkat E6.1 viability, ATP luminescence, 48 h; inhibition, % at 4 µM; actives 1.2% (n = 56,000); AID 463, 2006;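 active = inhibition above the mean inhibition of all tested compounds plus 3 SD, cut at about 28% in these data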
Numbers without * were called inactive; x = no result shown. Hits are enriched below; roughly 6.4% of the tested compounds scored in any of these assays.

SMILES	HUVEC inhibit	Fibroblast inh	H69AR growth 86K	Jurkat viability
COc1ccc(C2CC(c3ccc(Cl)cc3Cl)Nc3nc(N)nn32)cc1 (configuration not stated)	112	91	98	-8
Cc1ccc(OCCN2CCN(C(=O)CCC(=O)Nc3nnc(C)s3)CC2)cc1	105	100	106	13
C=CCn1c(=O)c(C(=O)Nc2ccccc2OC)c(O)c2ccccc21	104	92	79	4
CCCC1(c2ccccc2)NC(=O)N(CC(=O)c2[nH]c(C)c(C(=O)OCC)c2C)C1=O (configuration not stated)	x	x	x	-3
CCn1cc(C(=O)OCC(=O)NCc2ccc3c(c2)OCO3)c(=O)c2ccc(C)nc21	91	106	11*	-5
O=C(COC(=O)c1cc([N+](=O)[O-])ccc1NCc1ccccc1)NC1CCCc2ccccc21 (configuration not stated)	72	56	38*	x
Cc1nc(N2CCN(C(=O)c3ccco3)CC2)c2oc3ccccc3c2n1	69	102	95	x
c1ccc(-n2ncc3c(N4CCN(c5ccccn5)CC4)nc(N4CCOCC4)nc32)cc1	54	95	28*	0
O=C(OCC#CCSc1nnc(-c2cccc3ccccc23)o1)c1ccco1	80	83	30*	x
COc1ccc(Br)cc1C(=O)Nc1cc(C)cc(C)c1	101	96	98	x
CC1=Nc2ccccc2/C1=C/c1sc(=N)n(-c2nccs2)c1O	52	52	2.9*	x
Cc1cccc(N2CCN(C(=O)c3cn(C)c(=O)c4c3c3ccccc3n4C)CC2)c1C	36	85	31*	16
Cc1nc2ccc(NS(=O)(=O)c3c(C)c(C)cc(C)c3C)cc2s1	87	96	16*	x
CCN(CC)CCCN1C(=O)c2oc3ccccc3c(=O)c2C1c1cccs1 (configuration not stated)	97	107	76	x
Cc1ccc(C(=O)CCNc2ccc(F)c(Cl)c2)o1	75	94	87	83*
CN(C)C(=O)N1CCC(C(=O)NCC2CCCO2)CC1 (configuration not stated)	100	103	102	1
CCCCCCNC(=O)c1c(O)c2cccc3c2n(c1=O)CCC3	118	103	108	4
CCOC(=O)c1ccc(NC(=O)CCc2nc(-c3ccc(C)cc3)no2)cc1	30*	95	84	14
Cc1ccc2c(c1)N(C(=O)NC1CCCCC1)C(C)(C)CC2C (configuration not stated)	85	99	40	x
N#Cc1ccc(Oc2nc(C(N)=O)cc(-c3ccccc3)n2)cc1	88	99	63	x
Cc1ccc(C(=O)Nc2ncc(Cc3ccc(F)cc3)s2)o1	30*	92	89	0
O=C(NCc1cccnc1)c1c[nH]c2cc3c(cc2c1=O)OCCO3	83	89	80	94*
CC(=O)N1CCN(C2=Nc3cccc4cccc2c34)CC1	106	96	91	14
CCN(CC)CCN=C1CCCc2ccccc2N1	88	110	92	2
C[C@@H]1CCC[C@H](C)N1NC(=O)c1ccc(Cl)c(S(N)(=O)=O)c1	103	105	91	x
SMILES	HUVEC inhibit	Fibroblast inh	H69AR growth 86K	Jurkat viability
COC(=O)[C@H](C)NC(=O)Nc1ccc(Oc2ccccc2)cc1	97	104	93	3
Cc1ccc(C(=O)N2CCN3C(=O)c4ccccc4C23c2ccc(Cl)cc2)cc1 (configuration not stated)	66	61	33*	x
Cc1sc2nc(SCC(=O)NCc3ccco3)n(CCc3ccccc3)c(=O)c2c1C	60	47*	22*	2
CCOC(=O)c1cnc(-n2nc(C)cc2C)nc1NCCc1ccccc1	60	45*	1.9*	12
C=CCOC(=O)c1[nH]c2c(c1C)C(=O)CC(c1ccco1)C2 (configuration not stated)	46	55	30*	100*
CCOC(=O)c1cnc(-n2nc(C)cc2C)nc1N(C)C	118	108	90	5
C=C(C)COc1ccc(-c2[nH]ncc2-c2ccc(OC)c(OC)c2)c(O)c1	45	46*	x	65*
CN(CC(=O)Nc1ccc(Cl)cc1)CC(=O)Nc1cc(Cl)ccc1C#N	94	85	75	8
c1ccc(N(c2ccccc2)c2nc(N3CCOCC3)nc(N3CCOCC3)n2)cc1	84	93	52	-2
O=C1CCCc2c1[nH]c1ccc(Cl)cc21	19*	97	107	x
O=C(CSCc1ccc(F)cc1)NCc1ccco1	91	98	97	x
CCC(C)NC(=O)CSc1nc2ccc(N3CCOCC3)cc2c(=O)n1CCc1ccccc1 (configuration not stated)	83	97	38*	x
Cc1nc2sc3c(c2c2nc(-c4ccco4)nn12)CCCC3	66	73	9.1*	8
Cc1cc(N2CCC3(CC2)OCCO3)n2nc(C)c(-c3ccc(Cl)cc3)c2n1	91	84	37*	x
COC(=O)c1cc2nc(-c3ccccc3)cc(C)n2n1	99	100	89	6
O=C(NCCN1CCOCC1)c1ccc2c(c1)ncn2C1CCCCC1	85	85	85	2
CC(C)Nc1nc(NC(C)C)nc(OCCOC(=O)Nc2ccccc2)n1	105	95	72	x
CC1CCc2cc(F)ccc2N1C(=O)C1(C)CC1(Cl)Cl (configuration not stated)	98	89	67	x
C=CCN=C(NC#N)SCc1ccccc1	106	102	92	x
N#Cc1ccccc1NC(=O)CSc1nnc(-c2ccccc2O)n1-c1ccccc1	84	90	33*	6
O=C1c2ccccc2C(=O)N1SC1CCCCC1	76	62	0.6*	-4
CCCCCCC(=O)N1CCN(c2cc3c(cc2F)c(=O)c(C(=O)O)cn3CC)CC1	92	87	27*	x
CON(c1nc(Cl)nc(N(C)C)n1)S(=O)(=O)c1ccccc1Cl	90	91	22*	x
NC(=O)c1ccc(Br)c(S(=O)(=O)N2CCCCC2)c1	97	89	94	2
Cc1ccc2cc(CN(CC3CCCO3)S(=O)(=O)c3ccccc3)c3nnnn3c2c1 (configuration not stated)	96	94	12*	x
SMILES	HUVEC inhibit	Fibroblast inh	H69AR growth 86K	Jurkat viability
CCC12CCCN3CCC4(C(=C(C(=O)OC)C1)Nc1ccccc14)C32 (configuration not stated)	86	87	78	1
Cc1c(N=C/C=C2\N(C)c3ccccc3C2(C)C)c(=O)n(-c2ccccc2)n1C	99	104	79	-2
CCSc1sccc1C1C(C#N)=C(N)N(c2cccnc2)C2=C1C(=O)CCC2 (configuration not stated)	86	100	52	0
CSc1ccc(-c2nnn(CC(=O)NCc3ccccc3)n2)cc1	70	92	25*	x
Cc1cc(C)n(CCc2nc3c4ccccc4nc(SCc4ccc(C#N)cc4)n3n2)n1	77	113	86	-7
COc1ccc(C(=O)CSc2nnc(Cn3cnc4ccccc43)o2)cc1	54	92	75	92*
C[C@]12CC[C@@H]3c4ccc(O)cc4CC[C@H]3[C@@H]1CC[C@@H]2O	35	88	27*	x
